In the library only some 2.7% were active in any assay of this set; here they are far more common.
FLuc stim CS = FLuc activators, initial screening, artefact control for FLuc-dependent activation tests, biochemical, ATPlite luminescence. activation factor at 10 µM. 200,000 tested, under 10 active. ATPlite luciferase biochemical, 10 min; 0 = ATP-free wells, 1 = DMSO control;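 active = luciferase activation factor, scaled between plate controls, of at least 2 with compound at 10 µM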
Target sequence (P08659 whole entry, looked up): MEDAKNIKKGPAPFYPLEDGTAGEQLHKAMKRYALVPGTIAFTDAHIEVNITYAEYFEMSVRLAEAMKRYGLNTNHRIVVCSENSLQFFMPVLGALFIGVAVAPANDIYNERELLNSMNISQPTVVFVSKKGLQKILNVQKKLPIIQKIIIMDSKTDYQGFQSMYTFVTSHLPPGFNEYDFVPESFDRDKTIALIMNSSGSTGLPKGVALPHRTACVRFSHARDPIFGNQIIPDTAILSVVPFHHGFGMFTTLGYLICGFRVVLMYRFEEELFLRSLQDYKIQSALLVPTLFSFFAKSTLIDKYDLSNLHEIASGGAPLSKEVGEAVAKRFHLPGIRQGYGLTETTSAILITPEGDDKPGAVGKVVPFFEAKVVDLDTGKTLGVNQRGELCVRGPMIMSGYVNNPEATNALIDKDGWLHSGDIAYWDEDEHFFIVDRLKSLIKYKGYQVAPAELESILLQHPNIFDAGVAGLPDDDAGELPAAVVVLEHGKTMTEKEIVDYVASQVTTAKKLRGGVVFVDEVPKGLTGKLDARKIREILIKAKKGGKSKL
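Material: luciferase plus luciferin reagent, cell-free. Medium: PBS buffer for ATP. Also added: ATP substrate, dispensed from a 10.24 µM working solution in PBS. Doses: test compounds dosed from 2 mM stocks in 100% DMSO. Incubation: 10 min post-reagent at room temperature. Technique: light output (luminescence). Read-out basis: luminescence gain marking luciferase activators.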
ABCG2 inh = ABCG2 efflux pump inhibitors, primary screen, multiplex with ABCB1, IgMXP3 cells, flow cytometry; Broad substrate specificity ATP-binding cassette transporter ABCG2 (Homo sapiens), Q9UNQ0; JC-1 efflux; inhibition, % at 6.6 µM; 190,000 compounds, 0.1% hits; AID 1325, 2008;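 active = inhibition above 80%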
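Assay system – ABCG2 IgMXP3 and barcoded ABCB1 CCRF-Adr cell mix · Input – 3 million cells/mL in well · Reagent – JC-1 fluorescent substrate · Compound – single test compound dose, 6.6 µM final · Timing – 10 min exposure at 25 °C with rotation, no wash · Detection – flow cytometry of retained JC-1 fluorescence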
ABCB1 inh = ABCB1 efflux pump inhibitors, primary screen, cell-based, multiplex, flow cytometry, ABCG2 counter-screen; CCRF-Adr cells, JC-1 efflux; inhibition, % at 6.6 µM; 190,000 compounds, 0.067% hits; in the data active = inhibition above about 40%;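 note: higher value means more JC-1 retained so stronger ABCB1 efflux block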
Measles CPE = compounds protecting cells from measles virus cytopathic effect, primary screen, measles RdRp inhibitor project, single point, MLSMR library, absorbance. 140,000 compounds, 1.5% hits. Measles virus-infected cells, CPE protection. protection (pct of control), % at 4 µM; in the data active = protection mostly above about 24%, no sharp cut-off; inactive = mostly below about 26%
FLuc inh counter = firefly luciferase enzyme inhibitors, primary screen, artefact control for luciferase-based inhibitor screens, biochemical, luminescence, ATPLite | 10 min | inhibition, % at 10 µM | 200,000 compounds, 1.5% hits;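 active = inhibition above about 50% when tested at 10 µM, limit read from the data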
Redox H2O2 prof = compounds producing H2O2 with reducing agent – biochemical, NIH compound library profiling, artefact control for MLSCN library redox annotation, primary screen; DTT-dependent redox cycling H2O2, phenol red/HRP absorbance; 100% = 100 µM peroxide control, 0% = buffer; activation, % at 10 µM; 200,000 compounds, 0.03% hits; AID 878, 2007;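 active = activation of at least 50% relative to the plate's high and low controls in the primary single-dose screen; inactive = activation below 50%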;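 note: compound incubated with DTT at 0.8 mM final as the reducing agent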
Redox H2O2 DR = confirmation of DTT-dependent redox cycling H2O2 generators; shares compounds with Redox H2O2 prof; phenol red-HRP absorbance; EC50, µM; 60 compounds, 40% hits; AID 1234;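 active = EC50 under a set limit for hydrogen peroxide production with the reducing agent DTT present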
ABCB1 confirm = ABCB1 efflux pump inhibitors, confirmation, cell-based, single point, ABCG2 counter-screen; inhibition, % at 6.6 µM; shares compounds with ABCG2 inh; 270 compounds, 7% hits; CCRF-Adr cells, JC-1 efflux, flow cytometry;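 active = inhibition of pump activity above 50%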
ABCG2 single pt = ABCG2 efflux pump inhibitors, confirmation, single point, IgMXP3 cells, ABCB1 counter-screen paired; shares compounds with ABCG2 inh; JC-1 efflux, flow cytometry; inhibition, % at 6.6 µM; 270 compounds, 6% hits;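 active = inhibition above 50%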
IgMXP3 autofluor = compound autofluorescence in ABCG2-expressing IgMXP3 cells, confirmation, artefact control for ABC transporter inhibitor project, cell-based, 488/530 nm, flow cytometry | AID 1480, 2009 | 270 compounds, 30% hits | shares compounds with ABCG2 inh | compound autofluorescence 488/530 nm; stronger effect = higher value | fluorescence at 6.6 µM;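 active = fluorescence in ABCG2-expressing cells above the plate's control-well mean plus 3 SD, cut at about 15 in these data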
CCRF-Adr fluor = compound autofluorescence in ABCB1-expressing CCRF-Adr cells, confirmation, artefact control for ABC transporter inhibitor project, cell-based, 488/530 nm, flow cytometry. shares compounds with ABCG2 inh. compound autofluorescence 488/530 nm; stronger effect = higher value. fluorescence at 6.6 µM. 270 compounds, 30% hits;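 active = fluorescence beyond the plate control mean plus 3 SD, with a fluorescence-to-maximum score over 2, cut at about 25 in these data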
Each line names hits and unclear results; the compound was inactive in the other large screens (follow-up assays come after a bar, where shown).

COc1cc(CNCCSc2nnnn2C)cc(Br)c1OCc1ccc(F)cc1	none
O=C1C(Nc2ccccc2)=C/C(=N/S(=O)(=O)c2cccs2)c2ccccc21	Redox H2O2 prof 102 | Redox H2O2 DR inactive
Cc1ccc(S(=O)(=O)/N=C2/C=C(Sc3ncn[nH]3)C(=O)c3ccccc32)cc1	Redox H2O2 prof 120 | Redox H2O2 DR 12
O=[N+]([O-])c1ccc(OCCN2CCCCCC2)cc1	ABCG2 inh 81 | ABCB1 confirm inactive | ABCG2 single pt inactive | IgMXP3 autofluor inactive | CCRF-Adr fluor inactive
O=C(COC(=O)c1ccccc1OCc1ccccc1Cl)NC1CC1	Redox H2O2 prof 88 | Redox H2O2 DR inactive
Cc1ccc(C)c(N2CCN(C(=O)CCCN3C(=S)NC(C)(C)CC3C)CC2)c1 (configuration not stated)	none
COc1cccc(NC(=O)C(OC(=O)c2ccc([N+](=O)[O-])o2)c2ccccc2)c1 (configuration not stated)	Redox H2O2 prof 92 | Redox H2O2 DR inactive
O=C(CSc1nnc(-c2ccncc2)o1)Oc1ccccc1	none
CCN1C(=O)CC(N2CCN(CC(=O)NC(C)C)CC2)C1=O (configuration not stated)	none
CCOc1cc(CNCCSc2nnnn2C)cc(Br)c1OCc1ccc(F)cc1	ABCG2 inh 105 | ABCB1 confirm inactive | ABCG2 single pt inactive | IgMXP3 autofluor inactive | CCRF-Adr fluor 34
CC(C)c1ccc(S(=O)(=O)/N=C2/C=C(Sc3ncn[nH]3)C(=O)c3ccccc32)cc1	Redox H2O2 prof 93 | Redox H2O2 DR 13
COc1cccc(-c2ccc(=O)n(CC(=O)Nc3ccc(S(=O)(=O)NCC(C)C)cc3)n2)c1	none (no result: Measles CPE)
O=C(COC(=O)c1ccc([N+](=O)[O-])s1)Nc1ncc(C(F)(F)F)cc1Cl	Redox H2O2 prof 86 | Redox H2O2 DR inactive
Cc1ccc(/C=C2\CCC3=C2OC(N)=C(C#N)C3c2ccc(C)cc2)cc1 (configuration not stated)	ABCG2 inh 85, ABCB1 inh 56 | ABCB1 confirm inactive | ABCG2 single pt inactive | IgMXP3 autofluor 65 | CCRF-Adr fluor 87
O=C(CSc1ccc([N+](=O)[O-])cn1)Nc1ccc2c(c1)OCCO2	none (no result: Measles CPE)
CCCCn1c(NS(=O)(=O)c2ccc(C)cc2)c(S(=O)(=O)c2ccccc2)c2nc3ccccc3nc21	Redox H2O2 prof 97 | Redox H2O2 DR inactive
C=CCn1c(Cc2ccc(OC)cc2)nnc1SCC(=O)NCCc1ccccc1	Redox H2O2 prof 109 | Redox H2O2 DR inactive
Nn1c(COc2ccc(Cl)cc2)nc2ccccc2c1=O	none
Cc1c(C#N)c(NC(=O)CCl)n(Cc2ccc(F)cc2)c1C	ABCB1 inh 45 (no result: Measles CPE) | ABCB1 confirm inactive | ABCG2 single pt inactive | IgMXP3 autofluor inactive | CCRF-Adr fluor inactive
COCCN1C(=O)N[C@@H](CCc2ccccc2)C(C(C)=O)=C1C	none
Cc1ccc(C)c(S(=O)(=O)Nc2cc(SCC(=O)O)c(O)c3ccccc23)c1	Redox H2O2 prof 101 | Redox H2O2 DR inactive
Cc1nc(-c2coc3cc(C)c(N=O)c(O)c3/c2=N\N)cs1	none (no result: Measles CPE)
COc1ccccc1C(=O)C1CCCN(C(=O)c2cccc(-n3cccn3)c2)C1 (configuration not stated)	none (no result: Measles CPE)
CC(C)(C)C(=O)c1cnc(Nc2ccccc2Cl)s1	none
CCOC(=O)c1c2c(n(C)c1COC)C(=O)C(=O)c1ccc(Br)cc1-2	Redox H2O2 prof 343 (no result: FLuc stim CS, ABCG2 inh, ABCB1 inh, Measles CPE, FLuc inh counter) | Redox H2O2 DR inactive
Cc1ccc(S(=O)(=O)/N=C2/C=C(Sc3ncn[nH]3)C(=O)c3ccccc32)c(C)c1	Redox H2O2 prof 83 | Redox H2O2 DR 13
O=C1C=C(N(CCO)Cc2ccccc2)c2ccccc2C1=O	Redox H2O2 prof 129 (no result: Measles CPE) | Redox H2O2 DR 3.1
C=CCN=c1scc(-c2ccc(F)cc2)n1/N=C/c1ccccn1	none
Fc1ccccc1-c1csc(=Nc2cccnc2)n1CCCn1ccnc1	none
O=C(CCCCCn1c(=S)[nH]c2ccc(Br)cc2c1=O)NCC1CCCO1 (configuration not stated)	ABCG2 inh 81 | ABCB1 confirm inactive | ABCG2 single pt inactive | IgMXP3 autofluor 15 | CCRF-Adr fluor 72
COc1cccc(NC(=O)c2ccc(NC(=O)C(C)C)cc2)c1	none (no result: Measles CPE)
Nc1cc2nsnc2cc1Br	Redox H2O2 prof 362 | Redox H2O2 DR inactive
CCCCn1c(NC(=O)c2ccccc2Cl)c(C#N)c2nc3ccccc3nc21	Redox H2O2 prof 311 | Redox H2O2 DR inactive
CC[C@@H](C)C(N)c1cn([C@@H](CCC(=O)O)C(=O)N2CCNCC2)nn1 (some centres not stated)	none (no result: Measles CPE)
CCn1c(SCC(=O)O)nnc1-c1cccnc1	none (no result: Measles CPE)
CCc1cc2c(SCC(=O)NC(=O)c3cccn3C)ncnc2s1	none (no result: Measles CPE)
CCNC(=O)Cn1c(=O)c(=O)n(Cc2ccccc2)c2ccc(Cl)cc21	ABCG2 inh 95 | ABCB1 confirm inactive | ABCG2 single pt inactive | IgMXP3 autofluor inactive | CCRF-Adr fluor 27
CC(C)CNC(=O)c1ccccc1NC(=O)c1ccc(CN2CCOCC2)cc1	none
